Values after ≈ are worked out from the molar mass of the structure shown.
Legend:
Format in all cases: functional
[1] = tested on: Enterococcus faecalis; assay: Antimicrobial activity against vancomycin-resistant Enterococcus faecalis NCTC-12201
[2] = tested on: Enterococcus faecium; assay: Antimicrobial activity against vancomycin-resistant Enterococcus faecium ATCC 12202 infected in sc dosed mouse
Outline: (§1)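 Mice with systemic infection; dosing was oral (po line) or subcutaneous (sc line); ED50 reported in mg/kg.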

[3] = tested on: Enterococcus faecalis; assay: Antimicrobial activity against vancomycin-sensitive Enterococcus faecalis ATCC 29212
[4] = tested on: Enterococcus faecium; assay: Antimicrobial activity against vancomycin-resistant Enterococcus faecium ATCC 12202
[5] = tested on: Staphylococcus aureus; assay: Antimicrobial activity against Staphylococcus aureus
[6] = tested on: Staphylococcus aureus; assay: Antimicrobial activity against methicillin-resistant Staphylococcus aureus ATCC 33591
[7] = tested on: Staphylococcus aureus; assay: Antimicrobial activity against Staphylococcus aureus ATCC 29213
[8] = tested on: Enterococcus faecium; assay: Antimicrobial activity against vancomycin-resistant Enterococcus faecium ATCC 12202 infected in po dosed mouse; outline: as §1

SMILES | MIC [1] | ED50 [2] | MIC [3] | MIC [4] | MIC [5] | MIC [6] | MIC [7] | ED50 [8]
CN[C@H](CC(C)C)C(=O)N[C@H]1C(=O)N[C@@H](CC(N)=O)C(=O)N[C@H]2C(=O)N[C@H]3C(=O)N[C@H](C(=O)N[C@H](C(=O)O)c4cc(O)cc(O)c4-c4cc3ccc4O)[C@H](O)c3ccc(c(Cl)c3)Oc3cc2cc(c3O[C@@H]2O[C@H](CO)[C@@H](O)[C@H](O)[C@H]2O[C@H]2C[C@](C)(N)[C@H](O)[C@H](C)O2)Oc2ccc(cc2Cl)[C@H]1O [VANCOMYCIN] | > 32 µg/mL | 3.93 mg/kg | 2 µg/mL (≈ 1.38 µM) | > 32 µg/mL |  |  |  | 
CC(=O)NC[C@H]1CN(c2ccc(N3CCN(C(=O)Nc4ccccc4Cl)CC3)c(F)c2)C(=O)O1 | 2 µg/mL (≈ 4.08 µM) |  | 2 µg/mL (≈ 4.08 µM) | 2 µg/mL (≈ 4.08 µM) | 2 µg/mL (≈ 4.08 µM) | 2 µg/mL (≈ 4.08 µM) | 4 µg/mL (≈ 8.16 µM) | 
CC(=O)NC[C@H]1CN(c2ccc(N3CCOCC3)c(F)c2)C(=O)O1 [LINEZOLID] |  |  |  | 2 µg/mL (≈ 5.93 µM) |  |  |  | 3.91 mg/kg
COc1ccccc1NC(=O)N1CCN(c2ccc(N3C[C@H](CNC(C)=O)OC3=O)cc2F)CC1 | 2 µg/mL (≈ 4.12 µM) |  | 2 µg/mL (≈ 4.12 µM) | 2 µg/mL (≈ 4.12 µM) | 2 µg/mL (≈ 4.12 µM) | 2 µg/mL (≈ 4.12 µM) | 2 µg/mL (≈ 4.12 µM) | 9.1 mg/kg
CC(=O)NC[C@H]1CN(c2ccc(N3CCN(C(=O)Nc4nccs4)CC3)c(F)c2)C(=O)O1 | 1 µg/mL (≈ 2.16 µM) |  | 1 µg/mL (≈ 2.16 µM) | 1 µg/mL (≈ 2.16 µM) | 2 µg/mL (≈ 4.32 µM) | 2 µg/mL (≈ 4.32 µM) | 2 µg/mL (≈ 4.32 µM) | 18.4 mg/kg
CC(=O)NC[C@H]1CN(c2ccc(N3CCN(C(=O)Nc4cccc(F)c4)CC3)c(F)c2)C(=O)O1 | 1 µg/mL (≈ 2.11 µM) |  | 2 µg/mL (≈ 4.22 µM) | 2 µg/mL (≈ 4.22 µM) | 2 µg/mL (≈ 4.22 µM) | 2 µg/mL (≈ 4.22 µM) | 4 µg/mL (≈ 8.45 µM) | 18.4 mg/kg
COc1ccc(NC(=O)N2CCN(c3ccc(N4C[C@H](CNC(C)=O)OC4=O)cc3F)CC2)c(OC)c1 | 2 µg/mL (≈ 3.88 µM) |  | 2 µg/mL (≈ 3.88 µM) | 4 µg/mL (≈ 7.76 µM) | 4 µg/mL (≈ 7.76 µM) | 4 µg/mL (≈ 7.76 µM) | 4 µg/mL (≈ 7.76 µM) | 
CC(=O)NC[C@H]1CN(c2ccc(N3CCN(C(=O)NO)CC3)c(F)c2)C(=O)O1 | 2 µg/mL (≈ 5.06 µM) |  | 4 µg/mL (≈ 10.1 µM) | 2 µg/mL (≈ 5.06 µM) | 2 µg/mL (≈ 5.06 µM) | 4 µg/mL (≈ 10.1 µM) | 4 µg/mL (≈ 10.1 µM) | 
CC(=N)NC(=O)N1CCN(c2ccc(N3C[C@H](CNC(C)=O)OC3=O)cc2F)CC1 | 2 µg/mL (≈ 4.76 µM) |  | 2 µg/mL (≈ 4.76 µM) | 4 µg/mL (≈ 9.51 µM) | 4 µg/mL (≈ 9.51 µM) | 4 µg/mL (≈ 9.51 µM) | 4 µg/mL (≈ 9.51 µM) | 
CC(=O)NC[C@H]1CN(c2ccc(N3CCN(C(=O)NC(C)=O)CC3)c(F)c2)C(=O)O1 | 4 µg/mL (≈ 9.49 µM) |  | 8 µg/mL (≈ 19 µM) | 4 µg/mL (≈ 9.49 µM) | 8 µg/mL (≈ 19 µM) | 8 µg/mL (≈ 19 µM) | 16 µg/mL (≈ 38 µM) | 
CC(=O)NC[C@H]1CN(c2ccc(N3CCN(C(=O)NC4CCCCCC4)CC3)c(F)c2)C(=O)O1 | 2 µg/mL (≈ 4.21 µM) |  | 4 µg/mL (≈ 8.41 µM) | 4 µg/mL (≈ 8.41 µM) | 4 µg/mL (≈ 8.41 µM) | 4 µg/mL (≈ 8.41 µM) | 4 µg/mL (≈ 8.41 µM) | 
CC(=O)NC[C@H]1CN(c2ccc(N3CCN(C(N)=O)CC3)c(F)c2)C(=O)O1 | 2 µg/mL (≈ 5.27 µM) |  | 2 µg/mL (≈ 5.27 µM) | 2 µg/mL (≈ 5.27 µM) | 2 µg/mL (≈ 5.27 µM) | 2 µg/mL (≈ 5.27 µM) | 4 µg/mL (≈ 10.5 µM) | 13.8 mg/kg
CC(=O)NC[C@H]1CN(c2ccc(N3CCN(C(=O)NC4CC4)CC3)c(F)c2)C(=O)O1 | 4 µg/mL (≈ 9.54 µM) |  | 8 µg/mL (≈ 19.1 µM) | 4 µg/mL (≈ 9.54 µM) | 8 µg/mL (≈ 19.1 µM) | 8 µg/mL (≈ 19.1 µM) | 16 µg/mL (≈ 38.1 µM) | 
CNC(=O)N1CCN(c2ccc(N3C[C@H](CNC(C)=O)OC3=O)cc2F)CC1 | 2 µg/mL (≈ 5.08 µM) |  | 4 µg/mL (≈ 10.2 µM) | 4 µg/mL (≈ 10.2 µM) | 4 µg/mL (≈ 10.2 µM) | 4 µg/mL (≈ 10.2 µM) | 4 µg/mL (≈ 10.2 µM) | 
CC(=O)NC[C@H]1CN(c2ccc(N3CCN(C(=O)NCc4ccc(Cl)cc4)CC3)c(F)c2)C(=O)O1 | 2 µg/mL (≈ 3.97 µM) |  | 4 µg/mL (≈ 7.94 µM) | 4 µg/mL (≈ 7.94 µM) | 4 µg/mL (≈ 7.94 µM) | 4 µg/mL (≈ 7.94 µM) | 4 µg/mL (≈ 7.94 µM) | 
CC(=O)NC[C@H]1CN(c2ccc(N3CCN(C(=O)Nc4ccc(Cl)cc4Cl)CC3)c(F)c2)C(=O)O1 | 1 µg/mL (≈ 1.91 µM) |  | 2 µg/mL (≈ 3.81 µM) | 2 µg/mL (≈ 3.81 µM) | 2 µg/mL (≈ 3.81 µM) | 1 µg/mL (≈ 1.91 µM) | 2 µg/mL (≈ 3.81 µM) | > 10 mg/kg
CC(=O)NC[C@H]1CN(c2ccc(N3CCN(C(=O)NC4CCCC4)CC3)c(F)c2)C(=O)O1 | 4 µg/mL (≈ 8.94 µM) |  | 4 µg/mL (≈ 8.94 µM) | 4 µg/mL (≈ 8.94 µM) | 8 µg/mL (≈ 17.9 µM) | 8 µg/mL (≈ 17.9 µM) | 8 µg/mL (≈ 17.9 µM) | 
CC(=O)NC[C@H]1CN(c2ccc(N3CCN(C(=O)Nc4ccccn4)CC3)c(F)c2)C(=O)O1 | 1 µg/mL (≈ 2.19 µM) |  | 1 µg/mL (≈ 2.19 µM) | 1 µg/mL (≈ 2.19 µM) | 2 µg/mL (≈ 4.38 µM) | 2 µg/mL (≈ 4.38 µM) | 2 µg/mL (≈ 4.38 µM) | 
CC(=O)NC[C@H]1CN(c2ccc(N3CCN(C(=O)Nc4ccon4)CC3)c(F)c2)C(=O)O1 | 2 µg/mL (≈ 4.48 µM) |  | 2 µg/mL (≈ 4.48 µM) | 4 µg/mL (≈ 8.96 µM) | 4 µg/mL (≈ 8.96 µM) | 4 µg/mL (≈ 8.96 µM) | 4 µg/mL (≈ 8.96 µM) | 
COc1ccc(CNC(=O)N2CCN(c3ccc(N4C[C@H](CNC(C)=O)OC4=O)cc3F)CC2)cc1 | 2 µg/mL (≈ 4 µM) |  | 2 µg/mL (≈ 4 µM) | 2 µg/mL (≈ 4 µM) | 2 µg/mL (≈ 4 µM) | 2 µg/mL (≈ 4 µM) | 4 µg/mL (≈ 8.01 µM) | 
CC(=O)NC[C@H]1CN(c2ccc(N3CCN(C(=O)Nc4ccccc4)CC3)c(F)c2)C(=O)O1 | 2 µg/mL (≈ 4.39 µM) |  | 2 µg/mL (≈ 4.39 µM) | 2 µg/mL (≈ 4.39 µM) | 2 µg/mL (≈ 4.39 µM) | 4 µg/mL (≈ 8.78 µM) | 4 µg/mL (≈ 8.78 µM) | > 10 mg/kg
